# Measured values from ChEMBL document CHEMBL1250501, “Anti-tubercular agents. Part 5: synthesis and biological evaluation of benzothiadiazine 1,1-dioxide based congeners” (Eur J Med Chem, 2010).
# Activity calls are given as the source filed them. No cut-off for these calls is given here.
# Columns and labels:
# [1] = test system: Mycobacterium tuberculosis; assay: Antimycobacterial activity against Mycobacterium tuberculosis H37Rv after 3 to 4 weeks by broth microdilution assay; assay type: functional
# Outline: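 MIC by broth microdilution on compounds active in a single-concentration primary screen. Plates incubated 3–4 weeks at 37 °C in a CO₂ incubator. Wells read visually for absence of growth turbidity.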
# Staphylococcus aureus [2] = assay: Antibacterial activity against Staphylococcus aureus at 100 ug/ml after 18 hrs by cup plate method; assay type: functional; settings: read-out: DIZ
# Outline: (§1)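 Agar well diffusion on Mueller-Hinton agar. Inoculum was adjusted to a 0.5 McFarland standard (about […] × 10⁸ CFU/mL) and swabbed over the plate three times, rotating about 60° each time, then the rim was swabbed. Compounds in DMSO went into duplicate 6 mm wells. Plates were incubated at 37 °C for 18 h and inhibition zone diameter read to the nearest mm. DMSO negative control; streptomycin and ciprofloxacin positive controls.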
# Staphylococcus aureus [3] = assay: Antibacterial activity against Staphylococcus aureus at 50 ug/ml after 18 hrs by cup plate method; assay type: functional; settings: read-out: DIZ; outline: as §1
# [4] = test system: Staphylococcus epidermidis; assay: Antibacterial activity against Staphylococcus epidermidis at 100 ug/ml after 18 hrs by cup plate method; assay type: functional; settings: read-out: DIZ; outline: as §1
# [5] = test system: Staphylococcus epidermidis; assay: Antibacterial activity against Staphylococcus epidermidis at 50 ug/ml after 18 hrs by cup plate method; assay type: functional; settings: read-out: DIZ; outline: as §1
# Bacillus subtilis [6] = assay: Antibacterial activity against Bacillus subtilis at 100 ug/ml after 18 hrs by cup plate method; assay type: functional; settings: read-out: DIZ; outline: as §1
# Bacillus subtilis [7] = assay: Antibacterial activity against Bacillus subtilis at 50 ug/ml after 18 hrs by cup plate method; assay type: functional; settings: read-out: DIZ; outline: as §1
# Escherichia coli [8] = assay: Antibacterial activity against Escherichia coli at 100 ug/ml after 18 hrs by cup plate method; assay type: functional; settings: read-out: DIZ; outline: as §1
# Escherichia coli [9] = assay: Antibacterial activity against Escherichia coli at 50 ug/ml after 18 hrs by cup plate method; assay type: functional; settings: read-out: DIZ; outline: as §1
# Klebsiella pneumoniae [10] = assay: Antibacterial activity against Klebsiella pneumoniae at 100 ug/ml after 18 hrs by cup plate method; assay type: functional; settings: read-out: DIZ; outline: as §1
# Klebsiella pneumoniae [11] = assay: Antibacterial activity against Klebsiella pneumoniae at 50 ug/ml after 18 hrs by cup plate method; assay type: functional; settings: read-out: DIZ; outline: as §1
# Pseudomonas aeruginosa [12] = assay: Antibacterial activity against Pseudomonas aeruginosa at 100 ug/ml after 18 hrs by cup plate method; assay type: functional; settings: read-out: DIZ; outline: as §1
# Pseudomonas aeruginosa [13] = assay: Antibacterial activity against Pseudomonas aeruginosa at 50 ug/ml after 18 hrs by cup plate method; assay type: functional; settings: read-out: DIZ; outline: as §1
# Candida albicans [14] = assay: Antifungal activity against Candida albicans MTCC 227 at 100 ug/ml after 48 hrs by cup plate method; assay type: functional; settings: MTCC 227, 48 h, read-out: IZ
# Outline: (§2)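 Agar well (cup plate) diffusion on potato dextrose agar 39 g/L, with compounds dissolved in DMSO. Plates were incubated at 28 ± 2 °C for 48 h and inhibition zones measured to the nearest mm. Three replicates per treatment. Amphotericin B positive control; solvent control included.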
# Candida albicans [15] = assay: Antifungal activity against Candida albicans MTCC 227 at 50 ug/ml after 48 hrs by cup plate method; assay type: functional
# Outline: (§3)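 Agar well (cup plate) diffusion on potato dextrose agar 39 g/L. Compounds dissolved in DMSO and loaded into 6 mm wells. Incubated at 28 ± 2 °C for 48 h. Inhibition zone diameter measured to the nearest millimetre, three replicates per treatment. DMSO solvent as negative control, amphotericin B as positive control.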
# Staphylococcus aureus [16] = assay: Antibacterial activity against Staphylococcus aureus at 10 ug/ml after 18 hrs by cup plate method; assay type: functional; settings: read-out: DIZ; outline: as §1
# Staphylococcus aureus [17] = assay: Antibacterial activity against Staphylococcus aureus at 25 ug/ml after 18 hrs by cup plate method; assay type: functional; settings: read-out: DIZ; outline: as §1
# Staphylococcus aureus [18] = assay: Antibacterial activity against Staphylococcus aureus at 75 ug/ml after 18 hrs by cup plate method; assay type: functional; settings: read-out: DIZ; outline: as §1
# [19] = test system: Staphylococcus epidermidis; assay: Antibacterial activity against Staphylococcus epidermidis at 10 ug/ml after 18 hrs by cup plate method; assay type: functional; settings: read-out: DIZ; outline: as §1
# [20] = test system: Staphylococcus epidermidis; assay: Antibacterial activity against Staphylococcus epidermidis at 25 ug/ml after 18 hrs by cup plate method; assay type: functional; settings: read-out: DIZ; outline: as §1
# [21] = test system: Staphylococcus epidermidis; assay: Antibacterial activity against Staphylococcus epidermidis at 75 ug/ml after 18 hrs by cup plate method; assay type: functional; settings: read-out: DIZ; outline: as §1
# Bacillus subtilis [22] = assay: Antibacterial activity against Bacillus subtilis at 10 ug/ml after 18 hrs by cup plate method; assay type: functional; outline: as §1
# Bacillus subtilis [23] = assay: Antibacterial activity against Bacillus subtilis at 25 ug/ml after 18 hrs by cup plate method; assay type: functional; settings: read-out: DIZ; outline: as §1
# Bacillus subtilis [24] = assay: Antibacterial activity against Bacillus subtilis at 75 ug/ml after 18 hrs by cup plate method; assay type: functional; settings: read-out: DIZ; outline: as §1
# Escherichia coli [25] = assay: Antibacterial activity against Escherichia coli at 10 ug/ml after 18 hrs by cup plate method; assay type: functional; settings: read-out: DIZ; outline: as §1
# Escherichia coli [26] = assay: Antibacterial activity against Escherichia coli at 25 ug/ml after 18 hrs by cup plate method; assay type: functional; settings: read-out: DIZ; outline: as §1
# Escherichia coli [27] = assay: Antibacterial activity against Escherichia coli at 75 ug/ml after 18 hrs by cup plate method; assay type: functional; settings: read-out: DIZ; outline: as §1
# Pseudomonas aeruginosa [28] = assay: Antibacterial activity against Pseudomonas aeruginosa at 10 ug/ml after 18 hrs by cup plate method; assay type: functional; outline: as §1
# Pseudomonas aeruginosa [29] = assay: Antibacterial activity against Pseudomonas aeruginosa at 25 ug/ml after 18 hrs by cup plate method; assay type: functional; settings: read-out: DIZ; outline: as §1
# Pseudomonas aeruginosa [30] = assay: Antibacterial activity against Pseudomonas aeruginosa at 75 ug/ml after 18 hrs by cup plate method; assay type: functional; settings: read-out: DIZ; outline: as §1
# Klebsiella pneumoniae [31] = assay: Antibacterial activity against Klebsiella pneumoniae at 10 ug/ml after 18 hrs by cup plate method; assay type: functional; settings: read-out: DIZ; outline: as §1
# Klebsiella pneumoniae [32] = assay: Antibacterial activity against Klebsiella pneumoniae at 25 ug/ml after 18 hrs by cup plate method; assay type: functional; settings: read-out: DIZ; outline: as §1
# Klebsiella pneumoniae [33] = assay: Antibacterial activity against Klebsiella pneumoniae at 75 ug/ml after 18 hrs by cup plate method; assay type: functional; settings: read-out: DIZ; outline: as §1
# Candida albicans [34] = assay: Antifungal activity against Candida albicans MTCC 227 at 25 ug/ml after 48 hrs by cup plate method; assay type: functional; outline: as §3
# Candida albicans [35] = assay: Antifungal activity against Candida albicans MTCC 227 at 75 ug/ml after 48 hrs by cup plate method; assay type: functional; outline: as §3
# Aspergillus niger [36] = assay: Antifungal activity against Aspergillus niger at 25 ug/ml after 48 hrs by cup plate method; assay type: functional, organism-based; outline: as §2
# Aspergillus niger [37] = assay: Antifungal activity against Aspergillus niger at 50 ug/ml after 48 hrs by cup plate method; assay type: functional, organism-based; outline: as §2
# Aspergillus niger [38] = assay: Antifungal activity against Aspergillus niger at 75 ug/ml after 48 hrs by cup plate method; assay type: functional; outline: as §2
# Aspergillus niger [39] = assay: Antifungal activity against Aspergillus niger at 100 ug/ml after 48 hrs by cup plate method; assay type: functional; outline: as §2
# Aspergillus sp. [40] = assay: Antifungal activity against Aspergillus sp. at 25 ug/ml after 48 hrs by cup plate method; assay type: functional; outline: as §2
# Aspergillus sp. [41] = assay: Antifungal activity against Aspergillus sp. at 50 ug/ml after 48 hrs by cup plate method; assay type: functional; outline: as §2
# Aspergillus sp. [42] = assay: Antifungal activity against Aspergillus sp. at 75 ug/ml after 48 hrs by cup plate method; assay type: functional; outline: as §2
# Aspergillus sp. [43] = assay: Antifungal activity against Aspergillus sp. at 100 ug/ml after 48 hrs by cup plate method; assay type: functional; outline: as §2
compound,measurement,setting,value
CCN1C(N2CCN(Cc3ccc([N+](=O)[O-])o3)CC2)=NS(=O)(=O)c2ccccc21,MIC,[1],2.81 µg/mL
same,zone of inhibition at 100 µg/mL,Staphylococcus aureus [2],10 mm
same,zone of inhibition at 50 µg/mL,Staphylococcus aureus [3],16 mm
same,zone of inhibition at 100 µg/mL,[4],24 mm
same,zone of inhibition at 50 µg/mL,[5],12 mm
same,zone of inhibition at 100 µg/mL,Bacillus subtilis [6],23 mm
same,zone of inhibition at 50 µg/mL,Bacillus subtilis [7],17 mm
same,zone of inhibition at 100 µg/mL,Escherichia coli [8],30 mm
same,zone of inhibition at 50 µg/mL,Escherichia coli [9],16 mm
same,zone of inhibition at 100 µg/mL,Klebsiella pneumoniae [10],19 mm
same,zone of inhibition at 50 µg/mL,Klebsiella pneumoniae [11],11 mm
same,zone of inhibition at 100 µg/mL,Pseudomonas aeruginosa [12],16 mm
same,zone of inhibition at 50 µg/mL,Pseudomonas aeruginosa [13],10 mm
same,zone of inhibition at 100 µg/mL,Candida albicans [14],10 mm
same,inhibition zone (IZ),Candida albicans [15],inactive
same,zone of inhibition at 10 µg/mL,Staphylococcus aureus [16],13 mm
same,zone of inhibition at 25 µg/mL,Staphylococcus aureus [17],16 mm
same,zone of inhibition at 75 µg/mL,Staphylococcus aureus [18],21 mm
same,zone of inhibition at 10 µg/mL,[19],9 mm
same,zone of inhibition at 25 µg/mL,[20],12 mm
same,zone of inhibition at 75 µg/mL,[21],15 mm
same,diameter of the inhibition zone (DIZ),Bacillus subtilis [22],inactive
same,zone of inhibition at 25 µg/mL,Bacillus subtilis [23],11 mm
same,zone of inhibition at 75 µg/mL,Bacillus subtilis [24],19 mm
same,zone of inhibition at 10 µg/mL,Escherichia coli [25],12 mm
same,zone of inhibition at 25 µg/mL,Escherichia coli [26],20 mm
same,zone of inhibition at 75 µg/mL,Escherichia coli [27],29 mm
same,diameter of the inhibition zone (DIZ),Pseudomonas aeruginosa [28],inactive
same,zone of inhibition at 25 µg/mL,Pseudomonas aeruginosa [29],16 mm
same,zone of inhibition at 75 µg/mL,Pseudomonas aeruginosa [30],22 mm
same,zone of inhibition at 10 µg/mL,Klebsiella pneumoniae [31],10 mm
same,zone of inhibition at 25 µg/mL,Klebsiella pneumoniae [32],15 mm
same,zone of inhibition at 75 µg/mL,Klebsiella pneumoniae [33],20 mm
same,inhibition zone (IZ),Candida albicans [34],inactive
same,inhibition zone (IZ),Candida albicans [35],inactive
same,inhibition zone (IZ),Aspergillus niger [36],inactive
same,inhibition zone (IZ),Aspergillus niger [37],inactive
same,inhibition zone (IZ),Aspergillus niger [38],inactive
same,inhibition zone (IZ),Aspergillus niger [39],inactive
same,inhibition zone (IZ),Aspergillus sp. [40],inactive
same,inhibition zone (IZ),Aspergillus sp. [41],inactive
same,inhibition zone (IZ),Aspergillus sp. [42],inactive
same,inhibition zone (IZ),Aspergillus sp. [43],inactive
